These results are taken from ChEMBL document CHEMBL3588765, “Synthesis and molecular docking of 1,2,3-triazole-based sulfonamides as aromatase inhibitors” (Bioorg Med Chem, 2015).

Molecules are shown by their SMILES. Converted amounts (≈) assume the structure as drawn. A value given as a limit tells only on which side of the number the result lay.

One data set relates to Vero. In words: Cytotoxicity against african green monkey Vero cells after 4 days by green fluorescent protein detection method. The format is cell-based. The settings on record: Chlorocebus sabaeus, 96 h.
For the next data set, the target named is T1, Aromatase (Homo sapiens, UniProt P11511).
T1 sequence (P11511 whole entry): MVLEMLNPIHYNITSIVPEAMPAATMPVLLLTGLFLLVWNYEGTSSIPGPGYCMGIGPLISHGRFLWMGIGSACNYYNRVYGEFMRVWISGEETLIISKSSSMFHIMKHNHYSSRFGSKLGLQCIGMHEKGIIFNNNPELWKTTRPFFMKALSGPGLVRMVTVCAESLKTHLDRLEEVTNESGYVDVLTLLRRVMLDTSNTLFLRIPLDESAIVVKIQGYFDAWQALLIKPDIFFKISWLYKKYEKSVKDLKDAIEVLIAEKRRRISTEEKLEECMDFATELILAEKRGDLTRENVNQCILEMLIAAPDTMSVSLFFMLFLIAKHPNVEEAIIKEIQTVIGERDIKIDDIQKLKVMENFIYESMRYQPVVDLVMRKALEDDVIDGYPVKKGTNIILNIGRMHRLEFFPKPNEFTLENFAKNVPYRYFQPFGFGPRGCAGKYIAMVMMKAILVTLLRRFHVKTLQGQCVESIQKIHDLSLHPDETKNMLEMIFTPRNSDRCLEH
Briefly: Inhibition of CYP19 (unknown origin) using O-benzyl fluorescein benzyl ester substrate preincubated for 10 mins by fluorimetric analysis relative to control. The essentials: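 CYP19 was assayed with dibenzylfluorescein (DBF) as substrate. DBF is dealkylated by the enzyme and hydrolysed to fluorescein. Cofactor mix was 50 mM phosphate buffer pH 7.4 with an NADPH-generating system (NADP⁺, glucose-6-phosphate, MgCl₂, glucose-6-phosphate dehydrogenase). This mix was preincubated 10 min at 37 °C. Enzyme/substrate mixture (16 pmol/mL CYP19 stock, 0.2 mM DBF stock) and test sample were then added.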

Data set [1] in a line: Selectivity index, ratio of IC50 for african green monkey Vero cells to IC50 for CYP19 (unknown origin). The essentials: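 Selectivity index was calculated as the IC₅₀ in GFP-Vero cells (4-day fluorescence assay) divided by the IC₅₀ in the DBF-based CYP19 fluorescence assay.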
A short description of data set [2]: Solubility of the compound in phosphate buffer at pH 7.4 medium. It counts as physicochemical.

What is called IC50 is the concentration needed to halve the response being measured. `O=c1ccc2ccc(OCc3cn(-c4ccc(S(=O)(=O)NCCc5ccccc5)cc4)nn3)cc2o1`: the 50% inhibitory concentration (IC50) in the data set on Vero was greater than 50 µg/mL; on Aromatase, greater than 12.5 µM.
On to `O=c1cc(OCc2cn(-c3ccc(S(=O)(=O)NCCc4ccccc4)cc3)nn2)c2ccccc2o1`, for which the values for the IC50 in the data set on Vero and against Aromatase were greater than 50 µg/mL and 1.8 µM, respectively. The “Ratio IC50” value in data set [1] is recorded as greater than 55.27.
The matching figures for `COc1ccc(CCNS(=O)(=O)c2ccc(-n3cc(-c4ccccc4)nn3)cc2)cc1OC`: greater than 50 µg/mL, 4.6 µM and greater than 23.4.
Take `COc1ccc(CCNS(=O)(=O)c2ccc(-n3cc(COc4ccc([N+](=O)[O-])cc4)nn3)cc2)cc1OC`: the figures for the IC50 in the data set on Vero and against Aromatase were greater than 50 µg/mL and 2.7 µM, respectively. The “Ratio IC50” value in data set [1] is recorded as greater than 34.32.
For the molecule `O=S(=O)(NCCc1ccccc1)c1ccc(-n2cc(-c3ccccc3)nn2)cc1`, the IC50 in the data set on Vero is greater than 50 µg/mL; at Aromatase it was greater than 12.5 µM.
Consider `O=S(=O)(NCCc1ccccc1)c1ccc(-n2cc(COc3ccccc3)nn2)cc1`, for which the IC50 with Vero was greater than 50 µg/mL; against Aromatase, 9.4 µM. In addition, the “Ratio IC50” value in data set [1] is reported as greater than 12.24.
On the same counts, the results for `O=S(=O)(NCCc1ccccc1)c1ccc(-n2cc(COc3cccc4ccccc34)nn2)cc1` are greater than 50 µg/mL, 3.4 µM and greater than 30.35.
On the same counts, the results for `O=S(=O)(NCCc1ccccc1)c1ccc(-n2cc(COc3ccc4ccccc4c3)nn2)cc1` are greater than 50 µg/mL, 1.3 µM and greater than 79.37.
Turning to `Cc1ccc(OCc2cn(-c3ccc(S(=O)(=O)NCCc4ccccc4)cc3)nn2)cc1`, the half-inhibitory concentration (IC50) was greater than 50 µg/mL with Vero and 8 µM on Aromatase. The “Ratio IC50” value in data set [1] is greater than 13.93.
On the same counts, the results for `O=Cc1ccc(OCc2cn(-c3ccc(S(=O)(=O)NCCc4ccccc4)cc3)nn2)cc1` are greater than 50 µg/mL, 7.9 µM and greater than 13.68.
On the same counts, the results for `O=[N+]([O-])c1ccc(OCc2cn(-c3ccc(S(=O)(=O)NCCc4ccccc4)cc3)nn2)cc1` are greater than 50 µg/mL, 2.9 µM and greater than 35.96.
Consider `Cc1ccccc1OCc1cn(-c2ccc(S(=O)(=O)NCCc3ccccc3)cc2)nn1`, for which the half-inhibitory concentration (IC50) is greater than 50 µg/mL in the data set with Vero and 3.4 µM at Aromatase. The “Ratio IC50” value in data set [1] is greater than 32.79.
Regarding `CC(=O)c1ccccc1OCc1cn(-c2ccc(S(=O)(=O)N3CCc4ccccc4C3)cc2)nn1`, the IC50 is greater than 50 µg/mL in the data set with Vero and greater than 12.5 µM against Aromatase.
In the case of `O=c1cc(OCc2cn(-c3ccc(S(=O)(=O)N4CCc5ccccc5C4)cc3)nn2)c2ccccc2o1`, the half-maximal inhibitory concentration (IC50) against Aromatase is greater than 12.5 µM.
For `COc1cc2c(cc1OC)CN(S(=O)(=O)c1ccc(-n3cc(COc4ccccc4C)nn3)cc1)CC2`, the concentration for half-maximal inhibition (IC50) is greater than 50 µg/mL in the data set with Vero and greater than 12.5 µM against Aromatase.
`COc1cc2c(cc1OC)CN(S(=O)(=O)c1ccc(-n3cc(COc4ccccc4C(C)=O)nn3)cc1)CC2` had a half-maximal inhibitory concentration (IC50) on Aromatase greater than 12.5 µM.
Same read-out and setting: the figure for `COC(=O)c1ccccc1OCc1cn(-c2ccc(S(=O)(=O)N3CCc4cc(OC)c(OC)cc4C3)cc2)nn1` is greater than 12.5 µM.
Regarding `COc1cc2c(cc1OC)CN(S(=O)(=O)c1ccc(-n3cc(COc4ccc([N+](=O)[O-])cc4)nn3)cc1)CC2`, the IC50 in the data set on Vero was greater than 50 µg/mL; against Aromatase, greater than 12.5 µM.
The matching figures for `COc1cc2c(cc1OC)CN(S(=O)(=O)c1ccc(-n3cc(COc4cc(C=O)ccc4OC)nn3)cc1)CC2`: greater than 50 µg/mL and greater than 12.5 µM.
On to `O=c1ccc2ccc(OCc3cn(-c4cccc(S(=O)(=O)N5CCc6ccccc6C5)c4)nn3)cc2o1`, for which, in the data set with Vero, half-maximal inhibition (IC50) required 91.5 µg/mL (≈ 178 µM). In addition, the solubility entry in data set [2] is reported as “Insoluble”.
In the case of `O=c1cc(OCc2cn(-c3cccc(S(=O)(=O)N4CCc5ccccc5C4)c3)nn2)c2ccccc2o1`, the IC50 in the data set with Vero is greater than 50 µg/mL; at Aromatase, greater than 12.5 µM.
`COc1cc2c(cc1OC)CN(S(=O)(=O)c1cccc(-n3cc(COc4ccc5ccc(=O)oc5c4)nn3)c1)CC2`: the concentration for half-maximal inhibition (IC50) with Vero was greater than 50 µg/mL; at Aromatase it was 0.2 µM. The “Ratio IC50” value in data set [1] is listed as greater than 435.09.
On the same counts, the results for `COc1cc2c(cc1OC)CN(S(=O)(=O)c1cccc(-n3cc(COc4cc(=O)oc5ccccc45)nn3)c1)CC2` are 86.3 µg/mL (≈ 150 µM), 1.8 µM and 48.
On to `Cc1c2ccncc2c(C)c2c1[nH]c1ccccc12` [ELLIPTECINE], for which, in the data set on Vero, the half-maximal inhibitory concentration (IC50) amounted to 1.94 µg/mL (≈ 7.88 µM).
